Test results taken from ChEMBL document CHEMBL1759892 (Bioorg Med Chem Lett, 2011).
pIC50, pKi: −log10 of the molar value.

Columns and labels:
Salmonella typhimurium = experiment: Genotoxicity in Salmonella Typhimurium by Ames test in presence of S9 fraction; type: toxicity, organism-based; conditions: salmonella enterica subsp. enterica serovar typhimurium
Cytochrome P450 3A4 = Cytochrome P450 3A4 (Homo sapiens, UniProt P08684); experiment: Inhibition of CYP3A4; type: ADME
Cytochrome P450 2D6 = Cytochrome P450 2D6 (Homo sapiens, UniProt P10635); experiment: Inhibition of CYP2D6; type: ADME
Cytochrome P450 2C19 = Cytochrome P450 2C19 (Homo sapiens, UniProt P33261); experiment: Inhibition of CYP2C19; type: ADME
Cytochrome P450 2C9 = Cytochrome P450 2C9 (Homo sapiens, UniProt P11712); experiment: Inhibition of CYP2C9; type: ADME
[1] = target: Voltage-gated inwardly rectifying potassium channel KCNH2 (Homo sapiens, UniProt Q12809); experiment: Inhibition of human ERG
Adenosine receptor A1 = target: T1, Adenosine receptor A1 (Homo sapiens, UniProt P30542); experiment: Displacement of [3H]-DPCPX from human adenosine A1 receptor after 1 hr
T1 sequence (P30542 whole entry): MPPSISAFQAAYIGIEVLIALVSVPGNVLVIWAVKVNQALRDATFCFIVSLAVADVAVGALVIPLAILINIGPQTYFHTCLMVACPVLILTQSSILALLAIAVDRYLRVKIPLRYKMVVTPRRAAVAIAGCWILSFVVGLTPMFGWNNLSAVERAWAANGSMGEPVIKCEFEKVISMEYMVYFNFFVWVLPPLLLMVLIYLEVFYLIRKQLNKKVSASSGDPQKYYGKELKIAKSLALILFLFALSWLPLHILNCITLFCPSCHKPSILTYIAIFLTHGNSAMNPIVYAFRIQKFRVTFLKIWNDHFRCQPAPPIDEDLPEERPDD
Method in brief: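 Human A1 receptor membranes, diluted in HEPES 50 mM, NaCl 100 mM, MgCl2 1 mM, were incubated with [3H]-DPCPX (4.8 nM final) and test compound for 1 h at room temperature with orbital shaking. Reactions were filtered on polyethyleneimine-treated filter plates, air dried and counted by scintillation. Values given as Ki.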

Adenosine receptor A2b [2] = target: T2, Adenosine receptor A2b (Homo sapiens, UniProt P29275); experiment: Inhibition of human adenosine A2B receptor expressed in CHO cells assessed as decrease in cellular cAMP level after 20 to 25 mins; type: functional, cell-based
T2 sequence (P29275 whole entry): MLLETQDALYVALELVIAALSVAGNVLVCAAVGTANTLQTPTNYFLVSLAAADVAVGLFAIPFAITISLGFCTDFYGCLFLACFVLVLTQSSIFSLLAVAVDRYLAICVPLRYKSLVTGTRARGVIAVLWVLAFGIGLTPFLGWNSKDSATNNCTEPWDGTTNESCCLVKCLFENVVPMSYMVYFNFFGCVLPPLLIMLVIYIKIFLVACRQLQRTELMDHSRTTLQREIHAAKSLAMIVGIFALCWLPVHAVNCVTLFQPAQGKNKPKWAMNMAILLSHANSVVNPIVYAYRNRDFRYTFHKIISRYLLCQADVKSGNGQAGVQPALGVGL

Adenosine receptor A2a = Adenosine receptor A2a (Homo sapiens, UniProt P29274); experiment: Displacement of [3H]ZM241385 from human adenosine A2A receptor after 1 hr
Adenosine receptor A2b [3] = target: T2, Adenosine receptor A2b; experiment: Displacement of [3H]ZM241385 from human adenosine A2B receptor expressed in CHO cells after 1 hr; type: cell-based
Method in brief: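 Whole CHO cells expressing human A2B were harvested mechanically at 80% confluence, frozen in aliquots and resuspended in assay buffer on the day of assay. Cells were incubated with [3H]-ZM241385 (30 nM final) and test compound for 1 h at room temperature with orbital shaking. Reactions were filtered on polyethyleneimine-treated plates and counted by scintillation. Values given as Ki.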

Sequence of Adenosine receptor A2a (P29274 whole entry): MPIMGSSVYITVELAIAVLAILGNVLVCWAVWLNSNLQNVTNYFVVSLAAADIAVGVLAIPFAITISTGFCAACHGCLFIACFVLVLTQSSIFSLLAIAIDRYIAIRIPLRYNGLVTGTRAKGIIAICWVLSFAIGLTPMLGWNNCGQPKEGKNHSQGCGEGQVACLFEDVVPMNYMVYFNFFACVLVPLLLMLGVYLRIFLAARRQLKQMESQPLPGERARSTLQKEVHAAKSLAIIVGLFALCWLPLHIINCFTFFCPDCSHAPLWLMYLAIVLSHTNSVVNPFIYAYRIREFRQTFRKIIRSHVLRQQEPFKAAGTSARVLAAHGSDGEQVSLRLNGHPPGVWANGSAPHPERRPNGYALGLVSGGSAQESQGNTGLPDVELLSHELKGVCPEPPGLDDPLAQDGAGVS
Sequence of Voltage-gated inwardly rectifying potassium channel KCNH2 (Q12809 whole entry): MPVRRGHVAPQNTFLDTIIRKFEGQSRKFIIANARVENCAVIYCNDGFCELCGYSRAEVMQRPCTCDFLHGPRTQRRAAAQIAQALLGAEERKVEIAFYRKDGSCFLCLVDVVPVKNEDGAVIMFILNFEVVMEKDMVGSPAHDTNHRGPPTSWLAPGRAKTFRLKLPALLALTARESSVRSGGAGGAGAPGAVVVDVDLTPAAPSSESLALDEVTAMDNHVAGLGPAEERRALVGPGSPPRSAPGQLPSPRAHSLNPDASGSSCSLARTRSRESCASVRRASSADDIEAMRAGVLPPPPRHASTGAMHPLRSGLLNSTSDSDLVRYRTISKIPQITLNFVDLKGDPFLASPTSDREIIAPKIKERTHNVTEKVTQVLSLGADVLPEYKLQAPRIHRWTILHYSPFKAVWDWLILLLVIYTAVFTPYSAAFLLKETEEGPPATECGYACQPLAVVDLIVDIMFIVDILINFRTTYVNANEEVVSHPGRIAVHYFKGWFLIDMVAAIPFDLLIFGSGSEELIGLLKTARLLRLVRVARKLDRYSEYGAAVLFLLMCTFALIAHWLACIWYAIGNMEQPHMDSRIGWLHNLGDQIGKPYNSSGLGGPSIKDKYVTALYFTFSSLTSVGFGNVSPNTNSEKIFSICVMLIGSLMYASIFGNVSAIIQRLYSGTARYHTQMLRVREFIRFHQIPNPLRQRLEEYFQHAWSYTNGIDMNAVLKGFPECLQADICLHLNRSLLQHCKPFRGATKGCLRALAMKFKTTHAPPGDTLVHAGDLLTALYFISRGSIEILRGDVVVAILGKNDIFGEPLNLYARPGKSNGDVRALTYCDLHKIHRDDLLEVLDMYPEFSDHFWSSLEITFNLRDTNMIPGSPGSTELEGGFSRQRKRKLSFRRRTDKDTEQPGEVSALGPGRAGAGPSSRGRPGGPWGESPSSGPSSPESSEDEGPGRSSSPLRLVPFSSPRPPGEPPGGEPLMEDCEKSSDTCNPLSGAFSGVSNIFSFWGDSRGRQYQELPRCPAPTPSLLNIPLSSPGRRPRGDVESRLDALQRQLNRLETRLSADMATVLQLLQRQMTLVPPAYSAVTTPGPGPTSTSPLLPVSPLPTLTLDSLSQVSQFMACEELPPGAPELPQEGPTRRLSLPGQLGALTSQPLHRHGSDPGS
Sequence of Cytochrome P450 2C19 (P33261 whole entry): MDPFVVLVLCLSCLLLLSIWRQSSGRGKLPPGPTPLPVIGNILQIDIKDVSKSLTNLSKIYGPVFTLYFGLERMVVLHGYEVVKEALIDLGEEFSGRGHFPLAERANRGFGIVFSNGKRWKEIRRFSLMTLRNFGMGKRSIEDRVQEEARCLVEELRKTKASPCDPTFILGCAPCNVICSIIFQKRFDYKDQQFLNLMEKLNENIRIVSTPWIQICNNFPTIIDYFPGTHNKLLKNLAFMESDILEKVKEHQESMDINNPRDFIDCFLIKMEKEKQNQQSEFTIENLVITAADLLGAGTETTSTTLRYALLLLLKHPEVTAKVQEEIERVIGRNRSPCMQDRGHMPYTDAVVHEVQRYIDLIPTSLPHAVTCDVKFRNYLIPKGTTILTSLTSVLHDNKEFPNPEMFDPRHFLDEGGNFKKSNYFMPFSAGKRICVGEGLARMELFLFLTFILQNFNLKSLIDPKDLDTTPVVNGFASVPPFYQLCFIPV
Sequence of Cytochrome P450 2D6 (P10635 whole entry): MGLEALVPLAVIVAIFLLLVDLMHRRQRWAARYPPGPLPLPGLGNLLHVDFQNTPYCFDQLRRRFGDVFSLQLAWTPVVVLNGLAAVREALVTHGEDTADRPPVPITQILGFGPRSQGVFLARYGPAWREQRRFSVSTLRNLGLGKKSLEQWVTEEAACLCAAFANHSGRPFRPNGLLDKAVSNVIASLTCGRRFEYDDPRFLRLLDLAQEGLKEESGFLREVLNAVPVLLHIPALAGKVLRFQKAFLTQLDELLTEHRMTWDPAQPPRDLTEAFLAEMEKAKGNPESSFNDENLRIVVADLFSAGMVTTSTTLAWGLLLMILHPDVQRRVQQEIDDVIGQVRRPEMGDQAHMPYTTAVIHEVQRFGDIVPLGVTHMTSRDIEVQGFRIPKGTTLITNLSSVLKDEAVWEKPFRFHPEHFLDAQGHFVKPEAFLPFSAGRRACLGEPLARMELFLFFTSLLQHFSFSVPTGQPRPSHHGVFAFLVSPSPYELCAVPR
Sequence of Cytochrome P450 2C9 (P11712 whole entry): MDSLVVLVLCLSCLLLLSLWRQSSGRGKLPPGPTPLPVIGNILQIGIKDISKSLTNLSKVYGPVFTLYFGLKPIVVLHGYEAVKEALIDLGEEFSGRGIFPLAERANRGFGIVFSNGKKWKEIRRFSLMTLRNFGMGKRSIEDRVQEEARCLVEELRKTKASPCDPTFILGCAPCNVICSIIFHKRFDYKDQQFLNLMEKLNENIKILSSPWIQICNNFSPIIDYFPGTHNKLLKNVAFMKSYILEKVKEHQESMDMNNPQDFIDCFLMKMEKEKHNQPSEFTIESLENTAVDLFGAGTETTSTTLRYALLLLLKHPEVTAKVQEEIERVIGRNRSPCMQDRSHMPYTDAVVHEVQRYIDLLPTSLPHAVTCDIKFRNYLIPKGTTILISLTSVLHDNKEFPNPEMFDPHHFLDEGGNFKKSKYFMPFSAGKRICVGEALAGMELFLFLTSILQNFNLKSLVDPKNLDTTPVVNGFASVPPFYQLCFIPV
Sequence of Cytochrome P450 3A4 (P08684 whole entry): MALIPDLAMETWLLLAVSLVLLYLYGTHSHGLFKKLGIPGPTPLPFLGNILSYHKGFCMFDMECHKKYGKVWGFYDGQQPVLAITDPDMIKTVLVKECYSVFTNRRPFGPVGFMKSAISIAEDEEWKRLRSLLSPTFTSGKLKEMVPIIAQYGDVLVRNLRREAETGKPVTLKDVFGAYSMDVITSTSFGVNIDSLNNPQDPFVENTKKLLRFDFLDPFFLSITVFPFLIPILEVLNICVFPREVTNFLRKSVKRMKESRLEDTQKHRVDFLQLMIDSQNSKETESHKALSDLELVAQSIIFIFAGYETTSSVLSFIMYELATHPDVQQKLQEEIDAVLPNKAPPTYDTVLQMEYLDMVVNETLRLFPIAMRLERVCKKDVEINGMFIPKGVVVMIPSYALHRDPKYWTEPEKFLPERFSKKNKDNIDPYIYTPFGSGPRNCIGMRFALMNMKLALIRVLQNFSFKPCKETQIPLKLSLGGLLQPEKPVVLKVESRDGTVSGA

Row | pKi (Adenosine receptor A1) | pIC50 (Adenosine receptor A2b [2]) | pKi (Adenosine receptor A2a) | SMILES | other results
1 | – | – | – | CCN(C(C)=O)c1ccc(OC)c2nc(NC(=O)c3ccnn3C)sc12 | Activity (Salmonella typhimurium): Non-toxic; pIC50 (Cytochrome P450 3A4): < 4.30; pIC50 (Cytochrome P450 2D6): < 4.30; pIC50 (Cytochrome P450 2C19): < 4.30; pIC50 (Cytochrome P450 2C9): < 4.30; pIC50 [1]: < 4.00
2 | 7.34 | 7.80 | 6.96 | CCN(C(C)=O)c1ccc(OC)c2nc(NC(=O)[C@H]3CC[C@@H](NS(=O)(=O)c4cccc(C(F)(F)F)c4)CC3)sc12 | –
3 | 6.66 | 7.38 | 6.22 | CCN(C(C)=O)c1ccc(OC)c2nc(NC(=O)[C@@H]3CCN(S(=O)(=O)c4cccc(C(F)(F)F)c4)C3)sc12 | –
4 | 7.00 | 7.85 | 5.69 | CCN(C(C)=O)c1ccc(OC)c2nc(NC(=O)[C@@H]3CCN(C(=O)c4cccc(C(F)(F)F)c4)C3)sc12 | pKi (Adenosine receptor A2b [3]): 7.74
5 | 6.92 | 7.39 | 6.15 | CCN(C(C)=O)c1ccc(OC)c2nc(NC(=O)[C@H]3CCN(C(=O)c4cccc(C(F)(F)F)c4)C3)sc12 | –
6 | 7.21 | 8.10 | 7.09 | CCN(C(C)=O)c1ccc(OC)c2nc(NC(=O)[C@@H]3CC[C@H](NC(=O)c4cccc(C(F)(F)F)c4)C3)sc12 | –
7 | 7.51 | 8.10 | 7.51 | CCN(C(C)=O)c1ccc(OC)c2nc(NC(=O)[C@@H]3CC[C@@H](NC(=O)c4cccc(C(F)(F)F)c4)C3)sc12 | –
8 | – | 7.14 | – | CCN(C(C)=O)c1ccc(OC)c2nc(NC(=O)[C@@H]3CCN(Cc4cccc(C(F)(F)F)c4)C3)sc12 | –
9 | 8.70 | 7.77 | 6.64 | CCN(C(C)=O)c1ccc(OC)c2nc(NC(=O)C3CCN(C(=O)c4cccc(C(F)(F)F)c4)CC3)sc12 | –
10 | 7.11 | 7.31 | 5.98 | CCN(C(C)=O)c1ccc(OC)c2nc(NC(=O)C3CCN(S(=O)(=O)c4cccc(C(F)(F)F)c4)CC3)sc12 | –
11 | 8.00 | 7.36 | 6.00 | CCN(C(C)=O)c1ccc(OC)c2nc(NC(=O)C3CCN(Cc4cccc(C(F)(F)F)c4)CC3)sc12 | –
12 | 8.15 | 7.55 | 6.33 | CCN(C(C)=O)c1ccc(OC)c2nc(NC(=O)[C@H]3CC[C@H](NC(=O)c4cccc(C(F)(F)F)c4)CC3)sc12 | –
13 | 7.70 | 7.59 | 7.28 | CCN(C(C)=O)c1ccc(OC)c2nc(NC(=O)[C@H]3CC[C@@H](NC(=O)c4cccc(C(F)(F)F)c4)CC3)sc12 | –
14 | 7.72 | 8.10 | 6.68 | CCN(C(C)=O)c1ccc(OC)c2nc(NC(=O)N3CCC(O)(c4cccc(C(F)(F)F)c4)CC3)sc12 | pKi (Adenosine receptor A2b [3]): 8.30
15 | 8.30 | 7.74 | 6.62 | CCN(C(C)=O)c1ccc(OC)c2nc(NC(=O)N3CCC(c4cccc(C(F)(F)F)c4)CC3)sc12 | –
16 | 6.16 | 7.70 | 6.28 | CCN(C(C)=O)c1ccc(OC)c2nc(NC(=O)N3CCC(S(=O)(=O)c4cccc(C(F)(F)F)c4)CC3)sc12 | –
17 | 6.66 | 7.72 | 6.74 | CCN(C(C)=O)c1ccc(OC)c2nc(NC(=O)[C@@H]3CC[C@H](NCc4cccc(C(F)(F)F)c4)C3)sc12 (relative stereo) | –
